Laboratory results published in ChEMBL document CHEMBL4373708 (J Med Chem, 2019).
pIC50: −log10 of the molar value.

Test system: not listed separately
Experiment: Tmax in mouse at 5 mg/kg, ip by LC-MS analysis
Type: ADME, organism-based
Conditions: in vivo
How it was run: (§1)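 Single intraperitoneal or oral dose in mice at 5 mg/kg (vehicle: saline with 5% DMSO and 10% Kolliphor HS 15) or 10 mg/kg (vehicle: PBS with 5% DMSO and 20% (2-hydroxypropyl)-β-cyclodextrin). Blood taken by retroorbital puncture at set times, serum separated by centrifugation at 4000 g for 20 min at 24 °C, compound quantified by LC/MS.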

Row | Tmax [h] | SMILES
1 | 1.5 | Cc1c(CC(=O)O)c(=O)oc2c(C)c(OCc3cccc(Br)c3)ccc12

Test system: not listed separately
Experiment: AUC in mouse at 5 mg/kg, ip by LC-MS analysis
Type: ADME, organism-based
Conditions: in vivo
How it was run: as §1

Row | AUC [µM·h] | SMILES
2 | 231 | Cc1c(CC(=O)O)c(=O)oc2c(C)c(OCc3cccc(Br)c3)ccc12

Target: T1, Chloride anion exchanger (Mus musculus, UniProt Q9WVC8)
T1 sequence (Q9WVC8 whole entry): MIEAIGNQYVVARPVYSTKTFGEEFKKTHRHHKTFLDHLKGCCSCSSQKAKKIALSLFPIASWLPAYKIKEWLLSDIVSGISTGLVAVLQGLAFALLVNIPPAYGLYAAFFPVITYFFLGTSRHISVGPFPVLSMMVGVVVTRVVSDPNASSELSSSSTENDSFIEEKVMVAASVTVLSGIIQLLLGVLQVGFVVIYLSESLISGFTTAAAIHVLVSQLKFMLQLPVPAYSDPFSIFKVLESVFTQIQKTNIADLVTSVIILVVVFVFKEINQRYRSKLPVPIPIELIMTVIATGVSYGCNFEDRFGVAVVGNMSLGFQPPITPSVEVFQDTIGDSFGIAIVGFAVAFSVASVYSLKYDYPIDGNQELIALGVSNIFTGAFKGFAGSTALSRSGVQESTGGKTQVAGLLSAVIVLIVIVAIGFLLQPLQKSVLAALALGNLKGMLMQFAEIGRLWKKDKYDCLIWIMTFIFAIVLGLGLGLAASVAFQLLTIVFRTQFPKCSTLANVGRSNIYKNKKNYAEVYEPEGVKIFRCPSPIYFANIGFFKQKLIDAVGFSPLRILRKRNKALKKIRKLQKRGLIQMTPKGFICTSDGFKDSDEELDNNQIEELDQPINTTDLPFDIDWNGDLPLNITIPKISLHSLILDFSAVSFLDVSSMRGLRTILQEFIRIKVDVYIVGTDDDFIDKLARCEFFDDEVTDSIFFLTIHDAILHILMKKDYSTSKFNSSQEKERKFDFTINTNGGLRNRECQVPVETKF
Experiment: Inhibition of mouse slc26a3 expressed in FRT cells co-expressing EYFP-H148Q/I152L/F46L assessed as reduction in protein-mediated chloride/iodide exchange preincubated for 10 mins followed by NaI-substituted PBS addition and measured by YFP-based fluorescence assay
Type: cell-based
Conditions: not given
How it was run: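 Chloride/iodide exchange was assayed in FRT cells co-expressing murine slc26a3 and EYFP-H148Q/I152L/F46L. Cells in PBS received iodide-substituted PBS (NaCl replaced by 140 mM NaI), and the fluorescence quenching rate was measured. Concentration–inhibition data were fitted to a single-site model for IC50. Data are representative of 3 replicates.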

Row | pIC50 | SMILES
3 | 4.74 | Cc1c(CC(=O)O)c(=O)oc2c(C)c(OCc3ccccc3Cl)ccc12
4 | 4.82 | Cc1cc(C)cc(COc2ccc3c(C)c(CC(=O)O)c(=O)oc3c2C)c1
5 | 5.00 | Cc1c(CC(=O)O)c(=O)oc2c(C)c(OCc3ccccc3Br)ccc12
6 | 6.05 | Cc1c(CC(=O)O)c(=O)oc2c(C)c(OCc3cccc(F)c3)ccc12
7 | < 5.30 | Cc1c(CC(=O)O)c(=O)oc2c(C)c(OCc3cccnc3)ccc12
8 | 5.48 | Cc1c(CC(N)=O)c(=O)oc2c(C)c(OCc3cccc(Br)c3)ccc12
9 | 6.00 | Cc1c(CC(=O)O)c(=O)oc2c(C)c(OCc3cccc(Cl)c3)ccc12
10 | < 5.30 | Cc1c(CCC(=O)O)c(=O)oc2c(C)c(OCc3cccc(Br)c3)ccc12
11 | < 5.30 | Cc1c(CCC(=O)O)c(=O)oc2c(C)c(OCc3cccc(I)c3)ccc12
12 | < 5.30 | Cc1cccc(S(=O)(=O)Oc2ccc3c(C)c(CC(=O)O)c(=O)oc3c2C)c1
13 | 6.52 | Cc1c(CC(=O)O)c(=O)oc2c(C)c(OCc3cc(C(F)(F)F)cc(C(F)(F)F)c3)ccc12
14 | < 5.30 | Cc1c(CC(=O)O)c(=O)oc2c(C)c(OCc3ccc(Br)cc3)ccc12
15 | < 5.30 | C=CCOc1ccc2c(C)c(CC(=O)O)c(=O)oc2c1C
16 | < 5.30 | Cc1c(CC(=O)O)c(=O)oc2c(C)c(OCc3ccccn3)ccc12
17 | < 5.30 | Cc1c(CC(=O)O)c(=O)oc2c(C)c(OCCC(=O)O)ccc12
18 | 6.35 | Cc1c(OCc2cccc(Br)c2)ccc2cc(C(=O)NO)c(=O)oc12
19 | < 5.30 | Cc1c(CC(=O)O)c(=O)oc2c(C)c(OCc3ccc(Cl)cc3)ccc12

Row | pIC50 | SMILES
20 | < 5.30 | Cc1c(CC(=O)O)c(=O)oc2c(C)c(OCc3cccc(C(F)(F)F)n3)ccc12
21 | < 5.30 | Cc1c(OCc2cccc(I)c2)ccc2cc(C(=O)O)c(=O)oc12
22 | 6.30 | Cc1cccc(COc2ccc3c(C)c(CC(=O)O)c(=O)oc3c2C)c1
23 | < 5.30 | CCCOc1ccc2c(C)c(CC(=O)O)c(=O)oc2c1C
24 | < 5.30 | Cc1c(CC(=O)O)c(=O)oc2c(C)c(OCc3ccc(I)cc3)ccc12
25 | < 5.30 | Cc1c(OCc2cccc(Br)c2)ccc2cc(C(N)=O)c(=O)oc12
26 | < 5.30 | Cc1c(CC(=O)O)c(=O)oc2c(C)c(OS(=O)(=O)c3cccc(Cl)c3)ccc12
27 | < 5.30 | Cc1c(CC(=O)O)c(=O)oc2c(C)c(OCc3ccncc3)ccc12
28 | < 5.30 | COCCOc1ccc2c(C)c(CC(=O)O)c(=O)oc2c1C
29 | 5.82 | CCCCOc1ccc2c(C)c(CC(=O)O)c(=O)oc2c1C
30 | < 5.30 | Cc1c(CC(=O)O)c(=O)oc2c(C)c(OCCc3cccc(C(F)(F)F)c3)ccc12
31 | < 5.30 | Cc1c(CC(=O)O)c(=O)oc2c(C)c(OCc3cccc(CO)n3)ccc12
32 | 7.22 | Cc1c(CC(=O)O)c(=O)oc2c(C)c(OCc3cc(F)cc(C(F)(F)F)c3)ccc12
33 | 6.00 | CCCCCOc1ccc2c(C)c(CC(=O)O)c(=O)oc2c1C
34 | < 5.30 | Cc1c(OCc2cccc(Br)c2)ccc2cc(C(=O)O)c(=O)oc12
35 | < 5.30 | Cc1c(CC(=O)O)c(=O)oc2c(C)c(OCCn3cccc3)ccc12

Test system: not listed separately
Experiment: Tmax in mouse at 5 mg/kg, po by LC-MS analysis
Type: ADME, organism-based
Conditions: in vivo
How it was run: as §1

Row | Tmax [h] | SMILES
36 | 5.8 | Cc1c(CC(=O)O)c(=O)oc2c(C)c(OCc3cccc(Br)c3)ccc12

Test system: not listed separately
Experiment: Cmax in mouse at 5 mg/kg, po by LC-MS analysis
Type: ADME, organism-based
Parameters: dose 5 mg/kg, route oral
Conditions: in vivo
How it was run: as §1

Row | Cmax [µM] | SMILES
37 | 9.4 | Cc1c(CC(=O)O)c(=O)oc2c(C)c(OCc3cccc(Br)c3)ccc12

Test system: not listed separately
Experiment: Time at which serum concentration stays above in vitro IC50 for inhibition of mouse slc26a3 expressed in FRT cells in mouse at 5 mg/kg, po or ip by LC-MS analysis
Type: organism-based
Conditions: in vivo
How it was run: as §1

Row | Time | SMILES
38 | >= 24 hr | Cc1c(CC(=O)O)c(=O)oc2c(C)c(OCc3cccc(Br)c3)ccc12

Test system: not listed separately
Experiment: Cmax in mouse at 5 mg/kg, ip by LC-MS analysis
Type: ADME, organism-based
Parameters: dose 5 mg/kg, route intraperitoneal
Conditions: in vivo
How it was run: as §1

Row | Cmax [µM] | SMILES
39 | 24.3 | Cc1c(CC(=O)O)c(=O)oc2c(C)c(OCc3cccc(Br)c3)ccc12

Test system: not listed separately
Experiment: AUC in mouse at 5 mg/kg, po by LC-MS analysis
Type: ADME, organism-based
Conditions: in vivo
How it was run: as §1

Row | AUC [µM·h] | SMILES
40 | 124 | Cc1c(CC(=O)O)c(=O)oc2c(C)c(OCc3cccc(Br)c3)ccc12
